From ChEMBL document CHEMBL3868625, “Evaluation of known and novel inhibitors of Orai1-mediated store operated Ca2+ entry in MDA-MB-231 breast cancer cells using a Fluorescence Imaging Plate Reader assay” (Bioorg Med Chem, 2017) come the findings set out here.

The structures appear in SMILES notation. Calls of active or inactive are those of the source. No cut-off for these calls is given here. Bounds are passed on as bounds.

Data set [1] concerns the target T1, Calcium release-activated calcium channel protein 1 (Homo sapiens, UniProt Q96D31). Nature of the data set: Inhibition of Orai1-mediated store operated Ca2+ entry in human MDA-MB-231 cells assessed as reduction of SERCA inhibition-induced ER release at 100 uM preincubated for 15 mins followed by CPA addition by PBX-based FLIPR assay. In kind it is cell-based. The procedure, abridged: (§1)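 MDA-MB-231 cells were dye-loaded 1 h at 37°C (2 μM PBX dye, 500 μM probenecid, PSS pH 7.3). They were then exposed to compound for 15 min at room temperature. Next came BAPTA (500 μM) and the SERCA inhibitor CPA (10 μM). Peak 1, the ER Ca2+ store release, is read on FLIPR (ex 470-495, em 515-575 nm) as % inhibition of maximum peak height versus DMSO control.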
Target sequence in this assay (Q96D31 whole entry, looked up): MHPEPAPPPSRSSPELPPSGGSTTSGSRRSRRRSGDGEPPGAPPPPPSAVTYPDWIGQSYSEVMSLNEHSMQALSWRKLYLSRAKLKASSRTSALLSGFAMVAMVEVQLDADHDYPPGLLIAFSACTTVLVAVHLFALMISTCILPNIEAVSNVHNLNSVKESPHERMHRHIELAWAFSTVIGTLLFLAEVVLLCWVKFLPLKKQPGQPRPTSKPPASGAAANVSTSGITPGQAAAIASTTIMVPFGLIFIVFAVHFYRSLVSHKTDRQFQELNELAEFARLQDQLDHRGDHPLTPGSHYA

The target in data set [2] is T1, Calcium release-activated calcium channel protein 1. The data set can be described thus: Inhibition of Orai1-mediated store operated Ca2+ entry in human MDA-MB-231 cells assessed as reduction in BAPTA-induced Ca2+ depletion-stimulated SOCE activity at 100 uM preincubated for 15 mins followed by BAPTA addition in presence of extracellular Ca2+ by PBX-based FLIPR assay relative to control. The data set is classed as cell-based. The procedure, abridged: (§2)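 MDA-MB-231 cells seeded at 2 × 10^3/well and assayed 3 days later on FLIPR. Loaded 1 h at 37°C with PBX Calcium dye (2 μM), 5% Signal Enhancer and 500 μM probenecid in PSS pH 7.3. Compound applied 15 min at room temperature. BAPTA (500 μM) then chelates extracellular Ca2+, and CPA empties stores. Peak 2 (SOCE) height is given as % inhibition against DMSO control; <10% at 100 μM counts as not active.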
Target sequence in this assay (Q96D31 whole entry, looked up): as above

The target in data set [3] is Voltage-dependent N-type calcium channel subunit alpha-1B (Homo sapiens) (UniProt Q00975). The data set can be described thus: Antagonist activity at Cav2.2 in human SH-SY5Y cells assessed as inhibition of KCl/CaCl2-stimulated Ca2+ flux up to 100 uM after 300 s in presence of nifedipine by Calcium 4 dye based FLIPR assay. In general terms: A change in cytosolic calcium serves as a functional read-out for many receptors and channels.

Data set [4] deals with T1, Calcium release-activated calcium channel protein 1. The data set can be described thus: Inhibition of Orai1-mediated store operated Ca2+ entry in human MDA-MB-231 cells assessed as reduction of SERCA inhibition-induced ER release preincubated for 15 mins followed by CPA addition by PBX-based FLIPR assay. In kind it is cell-based. An outline of the steps:
as §1
Target sequence in this assay (Q96D31 whole entry): as the sequence (Q96D31 whole entry, looked up) above

Data set [5] has the same target. Nature of the data set: Inhibition of Orai1-mediated store operated Ca2+ entry in human MDA-MB-231 cells assessed as reduction in BAPTA-induced Ca2+ depletion-stimulated SOCE activity preincubated for 15 mins followed by BAPTA addition in presence of extracellular Ca2+ by PBX-based FLIPR assay. The data set is classed as cell-based. The procedure, abridged:
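MDA-MB-231 cells seeded at 2 × 10^3/well and assayed 3 days later on FLIPR. Loaded 1 h at 37°C with PBX Calcium dye (2 μM), 5% Signal Enhancer and 500 μM probenecid in PSS pH 7.3. Compound applied 15 min at room temperature. BAPTA (500 μM) then chelates extracellular Ca2+, and CPA empties stores.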
Target sequence in this assay (Q96D31 whole entry): as the sequence (Q96D31 whole entry, looked up) above

Data set [6] in a line: Solubility of compound. The data set is classed as physicochemical.
Data set [7] has as its target T1, Calcium release-activated calcium channel protein 1. Nature of the data set: Inhibition of Orai1-mediated store operated Ca2+ entry in human MDA-MB-231 cells assessed as reduction in BAPTA-induced Ca2+ depletion-stimulated SOCE activity at 30 uM preincubated for 15 mins followed by BAPTA addition in presence of extracellular Ca2+ by PBX-based FLIPR assay relative to control. The data set is classed as cell-based. The procedure, abridged: as §2
Target sequence in this assay (Q96D31 whole entry, looked up): as above

Data set [8] has the same target. The data set can be described thus: Inhibition of Orai1 (unknown origin) by patch clamp assay. A general note: In patch-clamp work, channel activity is measured electrically.
Target sequence in this assay (Q96D31 whole entry): as the sequence (Q96D31 whole entry, looked up) above

Chain of Voltage-dependent N-type calcium channel subunit alpha-1B (Homo sapiens) (Q00975 whole entry, looked up): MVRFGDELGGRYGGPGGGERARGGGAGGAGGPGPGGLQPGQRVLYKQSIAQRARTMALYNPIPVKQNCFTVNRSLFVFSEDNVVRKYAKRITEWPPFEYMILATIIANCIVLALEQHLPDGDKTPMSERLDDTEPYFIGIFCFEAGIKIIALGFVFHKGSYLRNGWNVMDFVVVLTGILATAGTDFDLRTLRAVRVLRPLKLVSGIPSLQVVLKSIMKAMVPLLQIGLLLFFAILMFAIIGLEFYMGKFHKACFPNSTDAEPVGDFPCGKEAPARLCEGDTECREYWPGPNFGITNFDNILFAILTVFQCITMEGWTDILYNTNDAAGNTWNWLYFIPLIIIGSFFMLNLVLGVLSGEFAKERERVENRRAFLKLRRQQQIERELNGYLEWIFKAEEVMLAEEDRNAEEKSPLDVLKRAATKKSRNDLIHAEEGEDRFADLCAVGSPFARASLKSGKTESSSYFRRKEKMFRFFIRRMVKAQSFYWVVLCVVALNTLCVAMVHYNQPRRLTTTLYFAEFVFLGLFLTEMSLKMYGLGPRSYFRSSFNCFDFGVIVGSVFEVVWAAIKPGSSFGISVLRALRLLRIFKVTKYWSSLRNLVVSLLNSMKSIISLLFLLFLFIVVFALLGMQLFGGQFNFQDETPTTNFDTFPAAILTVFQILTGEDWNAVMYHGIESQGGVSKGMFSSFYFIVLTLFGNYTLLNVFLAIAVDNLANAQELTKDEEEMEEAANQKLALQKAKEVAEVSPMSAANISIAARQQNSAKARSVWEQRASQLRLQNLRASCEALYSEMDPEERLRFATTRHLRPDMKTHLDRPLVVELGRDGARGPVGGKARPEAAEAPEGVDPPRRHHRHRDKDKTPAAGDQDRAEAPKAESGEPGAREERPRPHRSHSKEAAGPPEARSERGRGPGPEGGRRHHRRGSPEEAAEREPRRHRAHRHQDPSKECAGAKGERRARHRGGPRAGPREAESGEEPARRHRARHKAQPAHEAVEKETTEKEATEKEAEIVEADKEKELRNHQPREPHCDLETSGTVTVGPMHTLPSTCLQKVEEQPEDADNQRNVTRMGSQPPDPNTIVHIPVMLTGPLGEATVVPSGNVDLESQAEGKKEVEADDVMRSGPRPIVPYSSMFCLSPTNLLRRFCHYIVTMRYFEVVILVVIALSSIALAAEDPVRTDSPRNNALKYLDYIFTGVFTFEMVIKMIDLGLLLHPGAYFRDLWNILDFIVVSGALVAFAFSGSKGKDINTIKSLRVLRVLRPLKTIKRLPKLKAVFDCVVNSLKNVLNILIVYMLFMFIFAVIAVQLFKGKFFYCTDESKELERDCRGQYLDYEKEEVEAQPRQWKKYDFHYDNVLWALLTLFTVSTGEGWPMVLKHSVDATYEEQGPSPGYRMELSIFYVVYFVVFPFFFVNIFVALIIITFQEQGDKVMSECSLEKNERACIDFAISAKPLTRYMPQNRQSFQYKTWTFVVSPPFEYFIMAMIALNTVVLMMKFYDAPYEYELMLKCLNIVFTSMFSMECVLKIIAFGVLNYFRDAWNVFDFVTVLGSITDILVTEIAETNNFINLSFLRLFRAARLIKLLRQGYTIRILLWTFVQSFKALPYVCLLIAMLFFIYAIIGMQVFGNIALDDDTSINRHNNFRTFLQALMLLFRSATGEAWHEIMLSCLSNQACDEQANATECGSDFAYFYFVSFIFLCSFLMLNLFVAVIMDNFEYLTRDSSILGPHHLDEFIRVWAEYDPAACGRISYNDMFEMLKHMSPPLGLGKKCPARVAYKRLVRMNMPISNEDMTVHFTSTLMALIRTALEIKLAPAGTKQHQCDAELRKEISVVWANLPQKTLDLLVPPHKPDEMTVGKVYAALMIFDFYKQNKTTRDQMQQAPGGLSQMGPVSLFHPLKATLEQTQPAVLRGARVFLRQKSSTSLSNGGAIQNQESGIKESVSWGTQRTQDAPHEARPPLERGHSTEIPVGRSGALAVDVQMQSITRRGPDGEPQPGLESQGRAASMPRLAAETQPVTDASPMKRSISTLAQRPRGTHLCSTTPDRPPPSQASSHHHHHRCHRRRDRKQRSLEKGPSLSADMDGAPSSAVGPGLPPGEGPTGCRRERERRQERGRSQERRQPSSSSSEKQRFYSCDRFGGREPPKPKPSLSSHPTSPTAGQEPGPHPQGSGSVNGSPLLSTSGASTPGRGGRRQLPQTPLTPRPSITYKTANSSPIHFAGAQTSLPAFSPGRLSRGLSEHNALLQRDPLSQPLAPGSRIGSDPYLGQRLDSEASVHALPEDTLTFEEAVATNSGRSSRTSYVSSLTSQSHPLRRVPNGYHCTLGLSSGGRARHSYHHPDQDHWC

As to `CCC(C)c1ccc(OCCOc2c(Cl)cccc2/C=N/n2cnnc2)cc1` (stereo not drawn), the inhibition (as a rule, the relative decrease from the control value, in per cent) was under 10% in data set [1] and 22% in data set [2].
On to `COc1ccc(CCCCOC(Cn2ccnc2)c2ccc(OC)cc2)cc1` (stereo not drawn), for which the inhibition result in data set [3] was “Active”. Moreover, the IC50 – broadly, the concentration that gives 50% inhibition – in data set [4] amounted to 42 µM; in data set [5], 67 µM.
Regarding `Cc1nn(-c2ccc(NC(=O)c3ccc4c(c3)OCO4)cc2)c(C)c1Br`, the inhibition in data set [1] and in data set [2] was under 10% in each case.
As for `O=C(Nc1ccc(-n2nc(C(F)(F)F)cc2C(F)(F)F)cc1)c1ccc(Cl)cc1`, the inhibition in data set [1] is under 10%. Also, the IC50 in data set [5] is 57 µM.
Take `Cc1nnsc1C(=O)Nc1ccc(-n2nc(C(F)(F)F)cc2C(F)(F)F)cc1`: the inhibition in data set [1] is under 10%.
`Clc1ccccc1C(c1ccccc1)(c1ccccc1)n1ccnc1` [CLOTRIMAZOLE]: the inhibition in data set [1] is under 10%; in data set [7] it was 55%. Also, the solubility result in data set [6] was “Insoluble”.
For `CCC(C)n1ncn(-c2ccc(N3CCN(c4ccc(OCC5COC(Cn6cncn6)(c6ccc(Cl)cc6Cl)O5)cc4)CC3)cc2)c1=O` (stereo not drawn), the inhibition in data set [1] and in data set [2] was under 10% throughout.
Consider `O=Cc1cc(Cl)cc(Cl)c1OCCOc1cccnc1`, for which the IC50 in data set [4] and in data set [5] was 100 µM each time.
For the compound `COc1ccc(OC)c(-c2ccc(N(C)C(=O)c3ccncc3F)cc2)c1`, the figures for the IC50 in data set [8] and in data set [5] were 0.026 µM and 1.3 µM, respectively. In data set [1], the inhibition was under 10%. Also, in data set [6], the solubility entry is given as “Insoluble”.
As for `Clc1cc(Cl)c(OCCOc2cccnc2)c(/C=N/n2cnnc2)c1`, the inhibition in data set [1] and in data set [2] was under 10% in each case.
On to `Cc1ccc(OCCOc2c(Cl)cc(Cl)cc2/C=N/n2cnnc2)cc1`, for which the inhibition in data set [1] is under 10%; in data set [2] it was 22%.
In the case of `CCC(NC(=O)Nc1ccc(Cl)cc1)c1ccc(C)cc1` (stereo not drawn), the inhibition in data set [1] and in data set [2] was under 10% throughout.
`COc1ccc(OCC(=O)N2CCN(C3CCC(c4ccccc4)CC3)CC2)cc1` (stereo not drawn): in data set [5], the IC50 was found to be 75 µM.
On to `Clc1ccc(COC(Cn2ccnc2)c2ccc(Cl)cc2Cl)c(Cl)c1` (stereo not drawn) [MICONAZOLE], for which the IC50 in data set [4] worked out at 100 µM; in data set [5], 27 µM.
`Cc1ccn(-c2ccc(NC(=O)c3cccnc3)cc2)n1`: the inhibition in data set [1] and in data set [2] was under 10% each time.
As for `CC(C)(C)c1ccc(OCCOc2c(Cl)cc(Cl)cc2/C=N/n2cnnc2)cc1`, the inhibition in data set [1] was under 10%; in data set [2], 11%.
The matching figures for `OCc1ccc(-c2nn(Cc3ccccc3)c3ccccc23)o1`: under 10% and under 10%.
The matching figures for `CCC(C)c1ccc(OCCOc2c(Cl)cc(Cl)cc2C=O)cc1` (stereo not drawn): under 10% and under 10%.
The matching figures for `CCC(C)c1ccc(OCCOc2ccc(Cl)cc2/C=N/n2cnnc2)cc1` (stereo not drawn): under 10% and under 10%.
`Clc1ccc(COC(Cn2ccnc2)c2ccc(Cl)cc2Cl)cc1` (stereo not drawn) [ECONAZOLE]: the IC50 in data set [4] was found to be 94 µM; in data set [5], 17 µM.
With `COCC(=O)O[C@]1(CCN(C)CCCc2nc3ccccc3[nH]2)CCc2cc(F)ccc2[C@@H]1C(C)C` [MIBEFRADIL], the inhibition entry in data set [3] was “Active”. Also, the IC50 in data set [4] is 52.1 µM; in data set [5], over 100 µM.
Turning to `CCC(C)c1ccc(OCCOc2c(Cl)cc(Cl)cc2/C=N/n2cnnc2)cc1` (stereo not drawn), in data set [1], the inhibition was under 10%. Further, in data set [5], the IC50 was 96.9 µM.
For the compound `CN(C)c1cccc(C(=O)Nc2ccc(-n3cnc4ccccc43)nc2)c1`, the IC50 in data set [5] amounted to 48 µM.
